Reference: ChEMBL document CHEMBL3259627, “Allosteric inhibition of human factor XIa: discovery of monosulfated benzofurans as a class of promising inhibitors” (J Med Chem, 2014)
The source made the active and inactive calls. No cut-off for these calls is given here.

Legend:
Coagulation factor XI [1] = biological target: T1, Coagulation factor XI (Homo sapiens, UniProt P03951); assay: Activation of full-length human factor-11a-mediated S-2366 hydrolysis at 300 uM preincubated for 10 mins followed by substrate addition by spectrophotometric analysis relative to control; parameters: scale not given: the % may be the effect or the level left
T1 sequence (P03951 19-387 limits assumed): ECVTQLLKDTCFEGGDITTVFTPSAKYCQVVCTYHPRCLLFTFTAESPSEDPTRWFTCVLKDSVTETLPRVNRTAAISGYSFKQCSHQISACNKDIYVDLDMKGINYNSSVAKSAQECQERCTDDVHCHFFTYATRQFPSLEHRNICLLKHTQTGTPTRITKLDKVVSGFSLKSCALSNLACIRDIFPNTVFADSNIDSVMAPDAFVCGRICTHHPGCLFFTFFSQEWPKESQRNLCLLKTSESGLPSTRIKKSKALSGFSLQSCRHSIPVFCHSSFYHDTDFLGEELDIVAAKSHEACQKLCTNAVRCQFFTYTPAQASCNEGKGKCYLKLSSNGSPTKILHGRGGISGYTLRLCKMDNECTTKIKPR
T1 sequence (P03951 388-625 limits assumed): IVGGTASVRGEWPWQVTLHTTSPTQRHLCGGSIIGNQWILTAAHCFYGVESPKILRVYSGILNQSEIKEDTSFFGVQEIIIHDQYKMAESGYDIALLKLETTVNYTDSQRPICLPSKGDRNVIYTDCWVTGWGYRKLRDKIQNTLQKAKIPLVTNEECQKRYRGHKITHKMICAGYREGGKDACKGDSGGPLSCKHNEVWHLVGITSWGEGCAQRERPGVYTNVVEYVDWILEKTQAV
Procedure, shortened: (§1)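 Single-point screen: inhibitor (300 μM final) incubated with fXIa (0.765 nM final) in 0.05 M Tris-HCl pH 7.4, 0.15 M NaCl, 0.1% PEG8000, 0.02% Tween80, 10 min at 37 °C. S-2366 then added (330 μM final) and the initial rate taken from A405 rise (<10% conversion). Residual activity (%) is the rate ratio with versus without inhibitor. At least duplicate; mean ± SD.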

Coagulation factor XI [2] = biological target: T1, Coagulation factor XI; assay: Inhibition of full-length human factor-11a-mediated S-2366 hydrolysis at 300 uM preincubated for 10 mins followed by substrate addition by spectrophotometric analysis relative to control; procedure, shortened: as §1
Coagulation factor XI [3] = biological target: T1, Coagulation factor XI; assay: Inhibition of full-length human factor-11a-mediated S-2366 hydrolysis preincubated for 10 mins followed by substrate addition by spectrophotometric analysis
Procedure, shortened: (§2)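 Dose-response run in the same Tris pH 7.4 buffer with NaCl, PEG8000 and Tween80. Serial 2/3 or 5/6 inhibitor dilutions were preincubated 10 min at 37 °C with fXIa (0.765 nM final). S-2366 was then added (330 μM final) and the initial A405 rate read. Residual activity versus log[I] was fitted to a logistic equation for IC50, Hill slope, YM and Y0. At least two measurements; ± SD.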

Coagulation factor XI [4] = biological target: T1, Coagulation factor XI; assay: Inhibition of full-length human factor-11a-mediated S-2366 hydrolysis assessed as reduction in residual activity at 300 uM preincubated for 10 mins followed by substrate addition by spectrophotometric analysis relative to control; procedure, shortened: as §1
Coagulation factor XI [5] = biological target: T1, Coagulation factor XI; assay: Inhibition of full-length human factor-11a-mediated S-2366 hydrolysis preincubated for 10 mins followed by substrate addition by spectrophotometric analysis relative to control; procedure, shortened: as §2
Coagulation factor XI [6] = biological target: T1, Coagulation factor XI; assay: Binding affinity to fluorescein-EGR-labeled human factor-11a by fluorescence spectroscopic analysis
Procedure, shortened: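 fXIa active-site labeled with fluorescein-EGR (74 nM) in Tris pH 7.4 buffer without Tween80 at 37 °C. Excitation at 480 nm, emission recorded at 522 nm during ligand titration. ΔF/F0 versus ligand concentration was fitted to a quadratic binding equation to give the dissociation constant.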

Coagulation factor XI [7] = biological target: T1, Coagulation factor XI
Coagulation factor XI [8] = biological target: T1, Coagulation factor XI; assay: Inhibition of human factor-11a catalytic domain-mediated S-2366 hydrolysis preincubated for 10 mins followed by substrate addition by spectrophotometric analysis
Procedure, shortened: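 Recombinant fXIa catalytic domain (0.765 nM final) in 0.05 M Tris-HCl pH 7.4, 0.15 M NaCl, 0.1% PEG8000, 0.02% Tween80. Incubated 10 min at 37 °C with serial inhibitor dilutions (2/3 or 5/6 decrements), then S-2366 added to 330 μM final. Initial A405 rate gives residual activity; IC50 from logistic fit versus log[I]; at least two measurements.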

Compound	IC50 (Coagulation factor XI [3])	Activity (Coagulation factor XI [4])	Efficacy (Coagulation factor XI [5])	also measured
O=C(O)C1Cc2cc(OS(=O)(=O)O)c(OS(=O)(=O)O)cc2CN1C(=O)c1cc(OS(=O)(=O)O)c(OS(=O)(=O)O)c(OS(=O)(=O)O)c1 (stereo unspecified)				Activity (Coagulation factor XI [1]): 20%
CCOC(=O)c1c(C)oc2cc(OC)c(OCc3oc4cc(OC)c(OCc5oc6cc(OS(=O)(=O)O)c(OC)cc6c5C(=O)OCC)cc4c3C(=O)OCC)cc12				inhibition (Coagulation factor XI [2]): inactive
O=C(Nc1ccc(OS(=O)(=O)O)cc1)c1cccc(N2C(=O)c3ccc(C(=O)Nc4ccc(OS(=O)(=O)O)cc4)cc3C2=O)c1	122 µM	> 50%	100%	
CCOC(=O)c1c(C)oc2cc(OC)c(OCc3oc4cc(OC)c(OCc5oc6cc(OC(C)C)c(OS(=O)(=O)O)cc6c5C(=O)OCC)cc4c3C(=O)OCC)cc12	47.2 µM	> 50%	100%	
CCOC(=O)c1c(C)oc2cc(OC)c(OCc3oc4cc(OC)c(OCc5oc6cc(OC)c(OS(=O)(=O)O)cc6c5C(=O)OCC)cc4c3C(=O)OCC)cc12	6.4 µM	> 50%	100%	
CCOC(=O)c1c(C)oc2cc(OC)c(OCc3oc4cc(OC)c(OCc5oc6cc(OC)c(OS(=O)(=O)O)cc6c5C(=O)OC)cc4c3C(=O)OCC)cc12	14.9 µM	> 50%	100%	
CCOC(=O)c1c(C)oc2cc(OC)c(OCc3oc4cc(OCC)c(OS(=O)(=O)O)cc4c3C(=O)OCC)cc12	7.5 µM	> 50%	100%	Kd (Coagulation factor XI [6]): 4.5 µM
CCOC(=O)c1c(C)oc2cc(OCc3oc4cc(OC)c(OS(=O)(=O)O)cc4c3C(=O)OCC)c(OC)cc12				inhibition (Coagulation factor XI [2]): inactive
CCOC(=O)c1c(COc2cc3c(C(=O)O)c(C)oc3cc2OC)oc2cc(OC)c(OCc3oc4cc(OC)c(OS(=O)(=O)O)cc4c3C(=O)OCC)cc12	29.9 µM	> 50%	100%	
CCOC(=O)C1Cc2cc(OS(=O)(=O)O)c(OS(=O)(=O)O)cc2CN1C(=O)c1ccc(OS(=O)(=O)O)c(OS(=O)(=O)O)c1 (stereo unspecified)				Activity (Coagulation factor XI [1]): 20%
CCOC(=O)c1c(C)oc2cc(OC)c(OCc3oc4cc(OC)c(OCc5oc6cc(OC)c(OCc7oc8cc(OC)c(OS(=O)(=O)O)cc8c7C(=O)OCC)cc6c5C(=O)OCC)cc4c3C(=O)OCC)cc12	99 µM	> 50%	100%	
O=C(c1cc(OS(=O)(=O)O)cc(OS(=O)(=O)O)c1)N1CCc2cc(OS(=O)(=O)O)c(OS(=O)(=O)O)cc2C1				Activity (Coagulation factor XI [1]): 20%
CCOC(=O)c1c(C)oc2cc(OC)c(OCc3oc4cc(OC)c(OCc5oc6cc(OCC)c(OS(=O)(=O)O)cc6c5C(=O)OCC)cc4c3C(=O)OCC)cc12	0.82 µM	> 50%	100%	KSV (Coagulation factor XI [7]): 2.3; Kd (Coagulation factor XI [6]): 1.2 µM; IC50 (Coagulation factor XI [8]): 49 µM
COC(=O)c1c(C)oc2cc(OC)c(OCc3oc4cc(OC)c(OS(=O)(=O)O)cc4c3C(=O)OC)cc12	9.7 µM	> 50%	100%	
C=CCOC(=O)c1c(C)oc2cc(OC)c(OCc3oc4cc(OC)c(OCc5oc6cc(OC)c(OS(=O)(=O)O)cc6c5C(=O)OCC)cc4c3C(=O)OCC)cc12	29.9 µM	> 50%	100%	
O=C(c1cc(OS(=O)(=O)O)c(OS(=O)(=O)O)c(OS(=O)(=O)O)c1)N1CCc2cc(OS(=O)(=O)O)c(OS(=O)(=O)O)cc2C1				Activity (Coagulation factor XI [1]): 20%
CCOC(=O)c1c(COc2cc3c(C(=O)OCC)c(COc4cc5c(C(=O)O)c(C)oc5cc4OC)oc3cc2OC)oc2cc(OC)c(O)cc12	384 µM		100%	inhibition (Coagulation factor XI [2]): 50%
N#Cc1c(SCC(=O)c2cccc(OS(=O)(=O)O)c2OS(=O)(=O)O)nc([N+](=O)[O-])c(C#N)c1-c1ccc(Oc2ccccc2)cc1	109 µM	> 50%	100%	
